Source: PubChem
A selection: hits, their analogues and other compounds. The true share with any hit is near 2.3%.
MEKK2wt PB1 HTS – raises or lowers MEK5 binding to wildtype human MEKK2 PB1 domain; Q9Y2U5; bead flow cytometry, Alexa488-MEK5 binding to MEKK2 WT; actives lie on both sides; binding response (% of control), % at 10 µM; 290,000 compounds, 1.1% hits; in the data active = binding response below about 67% or above about 130%
MEKK2mut PB1 HTS – signal of MEK5 binding to mutant human MEKK2 PB1 domain | bead flow cytometry, Alexa488-MEK5 binding to MEKK2 mutant | percent response, % at 10 µM | 290,000 compounds, 0.35% hits; in the data active = percent response above about 24%, passing the limit was not always enough
Arrestin-AP2 inh – blocks beta-arrestin peptide binding to AP2 adaptin. 340,000 compounds, 0.31% hits. FITC-arrestin peptide / GST-AP2 beads, flow cytometry; AP2 beta2 appendage carries R879A mutation. inhibition, % at 10 µM;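 active = inhibition above a set limit, near 3 SD of compounds lacking own fluorescence, cut at about 54% in these data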
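System: GST-AP2 R879A glutathione beads | Also added: FITC-arrestin peptide, 50 nM | Times: 12 min plus 1 h, RT | Signal: Bead flow cytometry, FITC channel | Buffer or medium: PBS with 0.05% Tween 20 and 0.1% BSA | Read-out basis: Percent drop in bead-associated FITC signal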
MEKK3 PB1 HTS – MEKK3-MEK5 PB1 interaction, increase or decrease | Q99759 | bead-based flow cytometry, Alexa488-MEK5 binding to MEKK3; actives lie on both sides; 0 = blocked by unlabeled MEK5, 100 = vehicle | binding response (% of control), % at 10 µM | 290,000 compounds, 1.4% hits | AID 1529;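 active = binding response more than 3 SD above or below the average of its plate-row segment, actives on both sides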;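 note: Alexa488 bead fluorescence after subtracting the streptavidin-only scavenger bead signal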
Target sequence (Q99759 whole entry, looked up): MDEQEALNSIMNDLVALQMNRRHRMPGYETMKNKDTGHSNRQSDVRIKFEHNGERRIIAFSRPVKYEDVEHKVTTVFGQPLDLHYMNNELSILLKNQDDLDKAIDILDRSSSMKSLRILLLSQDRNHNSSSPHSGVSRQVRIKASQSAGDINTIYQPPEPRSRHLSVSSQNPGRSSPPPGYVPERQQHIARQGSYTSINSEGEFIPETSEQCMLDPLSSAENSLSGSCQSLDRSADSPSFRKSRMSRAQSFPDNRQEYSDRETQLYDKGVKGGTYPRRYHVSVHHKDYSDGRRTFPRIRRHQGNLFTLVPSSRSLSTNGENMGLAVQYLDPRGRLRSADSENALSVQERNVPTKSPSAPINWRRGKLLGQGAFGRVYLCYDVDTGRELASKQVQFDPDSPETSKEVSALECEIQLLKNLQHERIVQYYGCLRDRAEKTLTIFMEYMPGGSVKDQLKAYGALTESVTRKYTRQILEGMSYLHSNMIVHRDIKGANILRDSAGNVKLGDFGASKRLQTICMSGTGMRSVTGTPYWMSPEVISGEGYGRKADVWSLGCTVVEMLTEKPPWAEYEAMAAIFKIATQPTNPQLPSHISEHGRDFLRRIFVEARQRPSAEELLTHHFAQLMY
MEKK2wt confirm – raises or lowers MEK5 binding to wildtype human MEKK2, retest; shares compounds with MEKK3 PB1 HTS; bead flow cytometry, Alexa488-MEK5 binding to MEKK2 WT; actives lie on both sides; binding response (% of control), % at 10 µM; 5,900 compounds, 2.4% hits; in the data active = binding response below about 16% or above about 210%; inactive = in between
MEKK2mut confirm – signal of MEK5 binding to mutant human MEKK2, retest; bead flow cytometry, Alexa488-MEK5 binding to MEKK2 mutant; percent response, % at 10 µM; shares compounds with MEKK3 PB1 HTS; AID 1893; 5,900 compounds, 2% hits; in the data active = percent response mostly above about 71%, no sharp cut-off; inactive = mostly below about 38%;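 note: higher means compound restores mutant binding toward wildtype level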
MEKK3-MEK5 inh – MEKK3-MEK5 PB1 inhibition, single concentration confirmation; AID 1894; binding response (% of control), % at 10 µM; shares compounds with MEKK3 PB1 HTS; 5,900 compounds, 1.8% hits; bead flow cytometry, Alexa488-MEK5 binding to MEKK3; stronger effect = lower value;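 active = binding response below 72% of control, or above a set upper limit, though filed actives all read lower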
Each line names hits and unclear results; the compound was inactive in the other large screens (follow-up assays come after a bar, where shown); [ ] = another dose, or the depositor's remark.

COc1ccccc1NCCC(=O)OCC(=O)Nc1ccccc1F	none (no result: MEKK2wt PB1 HTS, MEKK2mut PB1 HTS, MEKK3 PB1 HTS)
C[C@H](NC(=O)N1CCn2c1nc1ccccc12)C(=O)NCc1ccccc1	none
OC(COc1ccccc1Cl)CN1CCN(CC(O)COc2ccccc2Cl)CC1 (stereo not given)	MEKK2wt PB1 HTS 150, MEKK2mut PB1 HTS 35 | MEKK2wt confirm inactive | MEKK2mut confirm inactive | MEKK3-MEK5 inh inactive
Nc1nc(NCc2ccccc2)nc(NCc2ccccc2)c1[N+](=O)[O-]	MEKK3 PB1 HTS 152.0 | MEKK2wt confirm inactive | MEKK2mut confirm inactive | MEKK3-MEK5 inh inactive
Cn1ncc(C(=O)Nc2ccc(Cl)cc2)c1C(F)(F)F	MEKK3 PB1 HTS 74[inhibitor] | MEKK2wt confirm inactive | MEKK2mut confirm inactive | MEKK3-MEK5 inh inactive
Cc1ccc(/C=C2/NC(=O)N(Cc3ccccc3)C2=O)o1	MEKK2wt PB1 HTS 2.0[inhibitor] | MEKK2wt confirm inactive | MEKK2mut confirm inactive | MEKK3-MEK5 inh inactive
Oc1ccccc1Nc1nc(NCc2ccco2)c2ccccc2n1	none
CC(C)Cn1c(N)c(C(=O)COC(=O)/C=C/c2ccccc2)c(=O)n(C)c1=O	none (no result: MEKK2wt PB1 HTS, MEKK2mut PB1 HTS, MEKK3 PB1 HTS)
O=C(CN1CCN(c2ccccc2)CC1)Nc1ccc(Oc2ccccc2)cc1	MEKK2wt PB1 HTS 1.0[inhibitor], MEKK3 PB1 HTS 2.0[inhibitor] | MEKK2wt confirm inactive | MEKK2mut confirm inactive | MEKK3-MEK5 inh inactive
O=C(NCC1CCCO1)c1ccc2c(=O)n(CC3CCCO3)c(=S)[nH]c2c1 (stereo not given)	MEKK2wt PB1 HTS 3.0[inhibitor], MEKK3 PB1 HTS 2.0[inhibitor] | MEKK2wt confirm inactive | MEKK2mut confirm inactive | MEKK3-MEK5 inh inactive
O=C(Cn1nnc(-c2cccs2)n1)NCc1ccccc1	none
O=C(CCC1CCCN(Cc2ccc3c(c2)CCO3)C1)NCc1ccc(F)c(F)c1 (stereo not given)	none
Cc1c(NC(=O)C(C)OC(=O)/C=C/c2ccc3c(c2)OCO3)c(=O)n(-c2ccccc2)n1C (stereo not given)	none
CNc1nc(-c2c[nH]c3ccccc23)cs1	MEKK2wt PB1 HTS -4.0[inhibitor] | MEKK2wt confirm -5.0[inhibitor] | MEKK2mut confirm inactive | MEKK3-MEK5 inh inactive
CC(C)c1ccc(NC(=S)N(C)CCc2ccccn2)cc1	none
O=C(C1=C[C@@H](c2ccc(C(F)(F)F)cc2)C[C@@H](OCCCCO)O1)N1CCOCC1	none
O=C(CCS(=O)(=O)c1ccc(Br)cc1)N1CCCCCC1	none
CC(=O)Nc1ccc(-c2nc3cc(Cl)ccc3o2)cc1	none
C#CCOCCOCCOCCNc1nc(N2CCN(C(=O)[C@H](Cc3cc4ccccc4[nH]3)n3cc([C@@H](N)C(C)CC)nn3)CC2)nc(N2CCN(C(=O)[C@H](CCCCN)n3cc([C@@H](N)CC(C)C)nn3)CC2)n1 (stereo not given in full)	MEKK2wt PB1 HTS 247, MEKK2mut PB1 HTS 95 (no result: Arrestin-AP2 inh) | MEKK2wt confirm 232 | MEKK2mut confirm 89 | MEKK3-MEK5 inh inactive
CCC(C)NC(=O)CCC(=O)Nc1ccc2nc(N3CC(C)CC(C)C3)cc(C)c2c1 (stereo not given)	MEKK2wt PB1 HTS 9.0, MEKK2mut PB1 HTS 90 | MEKK2wt confirm inactive | MEKK2mut confirm inactive | MEKK3-MEK5 inh inactive
CCCCCC(=O)Nc1sc(C)c(C)c1C#N	none
CC(/C=N/Nc1ncc(C)c(=O)[nH]1)=C\c1ccccc1	MEKK3 PB1 HTS 140 | MEKK2wt confirm inactive | MEKK2mut confirm inactive | MEKK3-MEK5 inh inactive
CC(=NCc1ccco1)c1c(C)[nH]n(-c2nc3ccccc3s2)c1=O	none
Cc1ccc(OCCOc2ccc(Cl)cc2Cl)c([N+](=O)[O-])n1	MEKK2wt PB1 HTS 165 | MEKK2wt confirm inactive | MEKK2mut confirm inactive | MEKK3-MEK5 inh inactive
O=C(c1ccc(F)cc1)c1ccc(CN2C(=O)c3ccccc3C2=O)o1	none
NS(=O)(=O)c1ccc(CCNC(=O)c2cnccn2)cc1	none
COc1ccc(OCC(O)CNC(=O)c2c(-c3ccccc3)noc2C)cc1 (stereo not given)	none
